Data set [1] addresses T1, Metabotropic glutamate receptor 4 (Homo sapiens, UniProt Q14833). Briefly: Positive allosteric modulation of human mGlu4 receptor expressed in BHK cells assessed as potentiation of glutamate-induced response after 1 hr by FLIPR assay relative to glutamate. The class given is cell-based. In a few lines:
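BHK cells stably co-expressing human mGlu4 and murine G-protein […], grown in DMEM at 37 °C, 5% CO₂. Cells seeded 24 h before assay, then loaded with Calcium 3 no-wash dye in HBSS/HEPES pH 7.4 with 0.1% BSA and 2.5 mM probenecid for 1 h at 37 °C. FLIPR calcium read after stimulation with EC₂₀ glutamate plus compound. Emax is percent of maximal glutamate response. Mean of ≥2 independent duplicate experiments.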

Data set [2] concerns the target T1, Metabotropic glutamate receptor 4. Briefly: Positive allosteric modulation of human mGlu4 receptor expressed in BHK cells assessed as potentiation of glutamate-induced calcium mobilization after 1 hr by FLIPR assay. The data set is classed as functional, cell-based. In a few lines: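 Stable BHK line co-expressing human mGlu4 and murine Gα15, plated on poly-D-lysine 24 h ahead. Cells loaded 1 h at 37 °C, 5% CO2 with Calcium 3 dye in HBSS/20 mM HEPES pH 7.4, 0.1% BSA, 2.5 mM probenecid. Test agent added with an EC20 glutamate challenge. Peak fluorescence change read by FLIPR and fitted to the Hill equation. At least two independent runs in duplicate, means reported.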
Background: Calcium flux is commonly read through the fluorescence of an indicator in the cells.

Data set [3] in a line: Kinetic solubility of the compound at pH 7.4 at room temperature. The conditions noted are these: buffer, read-out: Kinetic_solubility. The data set is classed as physicochemical. In a few lines:
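Kinetic solubility measured from DMSO stock solutions at room temperature. Assay run at the pH named in each line.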

Data set [4] can be described thus: Apparent permeability of the compound by PAMPA assay. The class given is ADME. In a few lines:
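Passive permeability measured in a PAMPA assay.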
(In general: The PAMPA barrier holds no transporters, so it reflects passive diffusion.)

As a reminder, the Emax is the greatest response seen or fitted, relative to the assay's reference. For orientation: EC50 means the concentration giving half of the maximal effect. The Papp is the rate of passage across a membrane or cell layer, normalised by area and donor concentration.

Converted amounts (≈) assume the structure as drawn.

T1 sequence (Q14833 whole entry): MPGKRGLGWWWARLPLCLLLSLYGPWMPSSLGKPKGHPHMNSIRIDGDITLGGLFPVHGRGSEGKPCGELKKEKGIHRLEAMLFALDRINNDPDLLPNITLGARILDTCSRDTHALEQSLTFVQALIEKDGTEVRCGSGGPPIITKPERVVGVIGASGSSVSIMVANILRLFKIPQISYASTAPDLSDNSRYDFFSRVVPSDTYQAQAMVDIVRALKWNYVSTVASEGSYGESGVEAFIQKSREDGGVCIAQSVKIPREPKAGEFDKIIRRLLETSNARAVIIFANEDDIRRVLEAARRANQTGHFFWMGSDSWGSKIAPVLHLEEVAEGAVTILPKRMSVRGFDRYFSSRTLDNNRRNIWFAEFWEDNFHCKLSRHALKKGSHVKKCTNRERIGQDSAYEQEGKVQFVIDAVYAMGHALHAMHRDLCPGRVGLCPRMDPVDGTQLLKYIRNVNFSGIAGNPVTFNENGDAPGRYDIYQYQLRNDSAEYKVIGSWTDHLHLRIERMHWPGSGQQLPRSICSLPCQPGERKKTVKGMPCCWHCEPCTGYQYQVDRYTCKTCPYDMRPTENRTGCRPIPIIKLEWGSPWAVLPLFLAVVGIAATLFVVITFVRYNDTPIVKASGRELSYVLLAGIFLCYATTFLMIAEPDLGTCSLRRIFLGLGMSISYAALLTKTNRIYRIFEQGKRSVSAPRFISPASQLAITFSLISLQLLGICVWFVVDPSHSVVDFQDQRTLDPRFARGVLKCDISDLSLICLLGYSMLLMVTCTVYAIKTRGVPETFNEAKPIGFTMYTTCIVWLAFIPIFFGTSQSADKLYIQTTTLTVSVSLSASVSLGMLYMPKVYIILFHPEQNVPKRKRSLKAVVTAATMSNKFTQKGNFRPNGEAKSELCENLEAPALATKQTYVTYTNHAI

For `Fc1ccc(Nc2nc3c(s2)CCCc2n[nH]cc2-3)nc1`, the Emax in data set [1] is 170%.
Turning to `c1cc(Nc2nc3c(s2)CCc2[nH]ncc2-3)ccn1`, in data set [2], the EC50 was over 10 µM. Besides, the solubility kinetic in data set [3] was 180 µM (≈ 48.5 µg/mL). In data set [4], the Papp is 2.5 ×10⁻⁶ cm/s.
`c1cc(Nc2nc3c(s2)CCCc2n[nH]cc2-3)n[nH]1`: the Emax in data set [1] was 140%.
Take `Cc1ccc(Nc2nc3c(s2)CCCc2[nH]ncc2-3)nc1`: in data set [2], the EC50 is over 10 µM. In addition, the solubility kinetic in data set [3] is under 0.1 µM. Besides, the Papp in data set [4] came to 2.7 ×10⁻⁶ cm/s.
For `Cc1cc(C)nc(Nc2nc3c(s2)CCc2[nH]ncc2-3)c1`, in that order: over 10 µM, 0.1 µM (≈ 0.0297 µg/mL) and 1 ×10⁻⁶ cm/s.
Turning to `Cc1ccc(N2C(=O)c3ccccc3NC2C(C)c2ccccc2)cc1` (stereo not given), the Emax in data set [1] was found to be 129%.
Take `c1cc(Nc2nc3c(s2)CCc2n[nH]cc2-3)ccn1`: in data set [1], the Emax is 10%.
`Cc1cccc(Nc2nc3c(s2)CCc2n[nH]cc2-3)n1`: the Emax in data set [1] was determined as 120%.
With `Fc1ccc(Nc2nc3c(s2)CCCc2[nH]ncc2-3)nc1`, the EC50 in data set [2] came out at 0.75 µM. Moreover, the solubility kinetic in data set [3] is under 0.1 µM. Besides, the apparent permeability coefficient (Papp) in data set [4] is 0.3 ×10⁻⁶ cm/s.
For `c1cc(Nc2nc3c(s2)CCCc2[nH]ncc2-3)nc(N2CCCC2)c1`, in that order: over 10 µM, under 0.1 µM and 0.1 ×10⁻⁶ cm/s.
Regarding `Cc1[nH]ncc1-c1nc(Nc2ccccn2)sc1C`, in data set [2], the EC50 is over 10 µM. In data set [1], the Emax is 19%.
For the molecule `COc1ccnc(Nc2nc3c(s2)CCCc2n[nH]cc2-3)n1`, the maximal effect (Emax) in data set [1] was 230%.
As for `Clc1cccc(Nc2nc3c(s2)CCCc2[nH]ncc2-3)n1`, the EC50 in data set [2] came to 1.1 µM. Further, the solubility kinetic in data set [3] stood at 38 µM (≈ 12.1 µg/mL). The Papp in data set [4] came out at 15.4 ×10⁻⁶ cm/s.
Consider `Fc1cccc(Nc2nc3c(s2)CCCc2[nH]ncc2-3)n1`, for which the EC50 in data set [2] is 0.105 µM. Further, the solubility kinetic in data set [3] turned out to be 0.2 µM (≈ 0.0603 µg/mL). For the same molecule, the Papp in data set [4] was 0.1 ×10⁻⁶ cm/s.
Take `Cc1cc(C)nc(Nc2nc3c(s2)CCc2n[nH]cc2-3)c1`: in data set [1], the Emax was 11%.
The same measure, in the same setting: the result for `CN(C)c1cccc(Nc2nc3c(s2)CCCc2n[nH]cc2-3)n1` reads 150%.
Take `c1cc(Nc2nc3c(s2)CCCc2[nH]ncc2-3)[nH]n1`: the EC50 in data set [2] came out at 3.2 µM. Also, the solubility kinetic in data set [3] turned out to be 190 µM (≈ 51.7 µg/mL). The Papp in data set [4] came out at 25 ×10⁻⁶ cm/s.
On to `Cc1ccnc(Nc2nc3c(s2)CCCc2[nH]ncc2-3)n1`, for which, in data set [2], the EC50 came to 0.051 µM. Moreover, in data set [3], the solubility kinetic came to 0.6 µM (≈ 0.179 µg/mL). For the same molecule, the Papp in data set [4] worked out at 0.5 ×10⁻⁶ cm/s.
Turning to `N#Cc1cccc(Nc2nc3c(s2)CCCc2[nH]ncc2-3)n1`, in data set [2], the EC50 turned out to be 4.9 µM. In addition, the solubility kinetic in data set [3] is under 0.1 µM. Besides, the Papp in data set [4] was under 0.1 ×10⁻⁶ cm/s.
In the case of `Cc1ccnc(Nc2nc3c(s2)CCCc2n[nH]cc2-3)n1`, in data set [1], the Emax was determined as 210%.
On the same count and under the same terms, with `c1ccc(Nc2nc3c(s2)CCc2n[nH]cc2-3)cc1` the figure was 160%.
Turning to `c1csc(Nc2nc3c(s2)CCCc2n[nH]cc2-3)n1`, the EC50 in data set [2] is over 10 µM. The Emax in data set [1] is 35%.
For `Cc1cc(C)cc(-n2ncc3c(N4CCCC(C)C4)ncnc32)c1` (stereo not given), in that order: 4.6 µM and 100%.
Regarding `O=C(Nc1ccccc1)[C@]12C[C@H]1/C(=N\O)c1ccccc1O2`, in data set [1], the Emax was 120%.
Still for that read-out and setting: with `c1cnc(Nc2nc3c(s2)CCCc2n[nH]cc2-3)nc1` the figure was 160%.
Consider `Cc1cccnc1Nc1nc2c(s1)CCCc1[nH]ncc1-2`, for which the EC50 in data set [2] amounted to 3.4 µM. Besides, in data set [3], the solubility kinetic was found to be 0.2 µM (≈ 0.0595 µg/mL). The Papp in data set [4] worked out at 8 ×10⁻⁶ cm/s.
For `c1cnc(Nc2nc3c(s2)CCCc2[nH]ncc2-3)cn1` the same measures were over 10 µM, 78 µM (≈ 22.2 µg/mL) and 3.8 ×10⁻⁶ cm/s.
For `COc1ccnc(Nc2nc3c(s2)CCCc2[nH]ncc2-3)n1` the same measures were 0.1 µM, 0.6 µM (≈ 0.189 µg/mL) and 0.3 ×10⁻⁶ cm/s.
On to `O=C(Nc1cc(Cl)cc(Cl)c1)[C@H]1CCCC[C@H]1C(=O)O`, for which, in data set [2], the EC50 turned out to be 0.75 µM. Besides, the Emax in data set [1] came out at 120%.
In the case of `Cc1nc2ccccc2nc1N/N=C/c1ccc(O)cc1`, the maximal response (Emax) in data set [1] amounted to 144%.
Still for that read-out and setting: the result for `Cc1cc(C)nc(Nc2nc3c(s2)CCCc2n[nH]cc2-3)c1` reads 4%; that for `Cc1cc(Nc2nc3c(s2)CCCc2n[nH]cc2-3)n[nH]1`, 39%.
Still for that read-out and setting: the result for `Fc1cccc(Nc2nc3c(s2)CCCc2n[nH]cc2-3)n1` reads 170%.
Same read-out and setting: the result for `N#Cc1cccc(Nc2nc3c(s2)CCCc2n[nH]cc2-3)n1` reads 50%; that for `COc1cccc(Nc2nc3c(s2)CCCc2n[nH]cc2-3)n1`, 100%.
With `COc1cccc(Nc2nc3c(s2)CCCc2[nH]ncc2-3)n1`, the EC50 in data set [2] came out at 0.65 µM. Further, the solubility kinetic in data set [3] is 0.1 µM (≈ 0.0313 µg/mL). In data set [4], the Papp came out at 0.1 ×10⁻⁶ cm/s.
As to `c1ccc(Nc2nc3c(s2)CCCc2n[nH]cc2-3)nc1`, the Emax in data set [1] was 120%.
For the molecule `Cc1cccc(Nc2nc3c(s2)CCCc2[nH]ncc2-3)n1`, the EC50 in data set [2] was determined as 0.14 µM. For the same molecule, the solubility kinetic in data set [3] worked out at 110 µM (≈ 32.7 µg/mL). Also, in data set [4], the Papp was 4.9 ×10⁻⁶ cm/s.
For `Cc1cc(C)nc(Nc2nc3c(s2)CCCc2[nH]ncc2-3)c1`, in that order: over 10 µM, 0.4 µM (≈ 0.125 µg/mL) and 1.2 ×10⁻⁶ cm/s.
For `Cc1cccnc1Nc1nc2c(s1)CCCc1n[nH]cc1-2`, in data set [1], the Emax was 84%.
Same read-out and setting: the result for `c1cncc(Nc2nc3c(s2)CCc2n[nH]cc2-3)c1` reads 11%; that for `Cn1ccc(Nc2nc3c(s2)CCCc2n[nH]cc2-3)n1`, 130%.
As to `Cc1sc(Nc2ccccn2)nc1-c1cn[nH]c1`, in data set [2], the EC50 was 0.013 µM. Also, the Emax in data set [1] stood at 100%.
For `Cc1ccc(Nc2nc3c(s2)CCCc2n[nH]cc2-3)nc1`, the Emax in data set [1] was 28%.
On the same count and under the same terms, the result for `c1cnc(Nc2nc3c(s2)CCCc2n[nH]cc2-3)cn1` reads 18%; that for `Cc1cccc(Nc2nc3c(s2)CCCc2n[nH]cc2-3)n1`, 200%.
The same measure, in the same setting: the result for `c1ccc(Nc2nc3c(s2)CCc2n[nH]cc2-3)nc1` reads 150%; that for `c1cc(Nc2nc3c(s2)CCCc2n[nH]cc2-3)nc(N2CCCC2)c1`, 14%.
`Cn1ccc(Nc2nc3c(s2)CCCc2[nH]ncc2-3)n1`: the EC50 in data set [2] is 3 µM. Besides, the solubility kinetic in data set [3] came out at 160 µM (≈ 45.8 µg/mL). In data set [4], the Papp was 19 ×10⁻⁶ cm/s.
For `CN(C)c1cccc(Nc2nc3c(s2)CCCc2[nH]ncc2-3)n1`, in that order: 0.34 µM, under 0.1 µM and under 0.1 ×10⁻⁶ cm/s.
In the case of `c1cncc(Nc2nc3c(s2)CCc2[nH]ncc2-3)c1`, the EC50 in data set [2] is over 10 µM. Moreover, the solubility kinetic in data set [3] was 17 µM (≈ 4.58 µg/mL). Moreover, the Papp in data set [4] was determined as 18.7 ×10⁻⁶ cm/s.
`Clc1cccc(Nc2nc3c(s2)CCCc2n[nH]cc2-3)n1`: the Emax in data set [1] was 220%.
As to `Cc1cc(Nc2nc3c(s2)CCCc2[nH]ncc2-3)[nH]n1`, the EC50 in data set [2] is 2.4 µM. For the same molecule, the solubility kinetic in data set [3] was 10 µM (≈ 2.86 µg/mL). Further, the Papp in data set [4] was 15 ×10⁻⁶ cm/s.
`c1cncc(Nc2nc3c(s2)CCCc2[nH]ncc2-3)c1`: the EC50 in data set [2] is over 10 µM. In data set [3], the solubility kinetic is 3.8 µM (≈ 1.08 µg/mL). Also, the Papp in data set [4] was 35 ×10⁻⁶ cm/s.
Regarding `c1cncc(Nc2nc3c(s2)CCCc2n[nH]cc2-3)c1`, the Emax in data set [1] worked out at 26%.
Same read-out and setting: the result for `c1cnc(Nc2nc3c(s2)CCc2n[nH]cc2-3)nc1` reads 180%.
On to `Cc1n[nH]cc1-c1csc(Nc2ccccn2)n1`, for which the EC50 in data set [2] is 0.056 µM. In data set [1], the Emax came to 79%.

For the origin of these results see ChEMBL document CHEMBL1828519, “Tricyclic thiazolopyrazole derivatives as metabotropic glutamate receptor 4 positive allosteric modulators” (J Med Chem, 2011).
